In ChEMBL document CHEMBL1154753, “N-sulfonylanthranilic acid derivatives as allosteric inhibitors of dengue viral RNA-dependent RNA polymerase” (J Med Chem, 2009):
Calls of active or inactive are those of the source. No cut-off for these calls is given here.

How the values were obtained:
[1] = Inhibition of HCV RNA dependent RNA polymerase; design: species or system Hepacivirus hominis
[2] = molecular target: T1, DNA polymerase alpha catalytic subunit (Homo sapiens, UniProt P09884); test: Inhibition of human DNA polymerase alpha
T1 sequence (P09884 whole entry): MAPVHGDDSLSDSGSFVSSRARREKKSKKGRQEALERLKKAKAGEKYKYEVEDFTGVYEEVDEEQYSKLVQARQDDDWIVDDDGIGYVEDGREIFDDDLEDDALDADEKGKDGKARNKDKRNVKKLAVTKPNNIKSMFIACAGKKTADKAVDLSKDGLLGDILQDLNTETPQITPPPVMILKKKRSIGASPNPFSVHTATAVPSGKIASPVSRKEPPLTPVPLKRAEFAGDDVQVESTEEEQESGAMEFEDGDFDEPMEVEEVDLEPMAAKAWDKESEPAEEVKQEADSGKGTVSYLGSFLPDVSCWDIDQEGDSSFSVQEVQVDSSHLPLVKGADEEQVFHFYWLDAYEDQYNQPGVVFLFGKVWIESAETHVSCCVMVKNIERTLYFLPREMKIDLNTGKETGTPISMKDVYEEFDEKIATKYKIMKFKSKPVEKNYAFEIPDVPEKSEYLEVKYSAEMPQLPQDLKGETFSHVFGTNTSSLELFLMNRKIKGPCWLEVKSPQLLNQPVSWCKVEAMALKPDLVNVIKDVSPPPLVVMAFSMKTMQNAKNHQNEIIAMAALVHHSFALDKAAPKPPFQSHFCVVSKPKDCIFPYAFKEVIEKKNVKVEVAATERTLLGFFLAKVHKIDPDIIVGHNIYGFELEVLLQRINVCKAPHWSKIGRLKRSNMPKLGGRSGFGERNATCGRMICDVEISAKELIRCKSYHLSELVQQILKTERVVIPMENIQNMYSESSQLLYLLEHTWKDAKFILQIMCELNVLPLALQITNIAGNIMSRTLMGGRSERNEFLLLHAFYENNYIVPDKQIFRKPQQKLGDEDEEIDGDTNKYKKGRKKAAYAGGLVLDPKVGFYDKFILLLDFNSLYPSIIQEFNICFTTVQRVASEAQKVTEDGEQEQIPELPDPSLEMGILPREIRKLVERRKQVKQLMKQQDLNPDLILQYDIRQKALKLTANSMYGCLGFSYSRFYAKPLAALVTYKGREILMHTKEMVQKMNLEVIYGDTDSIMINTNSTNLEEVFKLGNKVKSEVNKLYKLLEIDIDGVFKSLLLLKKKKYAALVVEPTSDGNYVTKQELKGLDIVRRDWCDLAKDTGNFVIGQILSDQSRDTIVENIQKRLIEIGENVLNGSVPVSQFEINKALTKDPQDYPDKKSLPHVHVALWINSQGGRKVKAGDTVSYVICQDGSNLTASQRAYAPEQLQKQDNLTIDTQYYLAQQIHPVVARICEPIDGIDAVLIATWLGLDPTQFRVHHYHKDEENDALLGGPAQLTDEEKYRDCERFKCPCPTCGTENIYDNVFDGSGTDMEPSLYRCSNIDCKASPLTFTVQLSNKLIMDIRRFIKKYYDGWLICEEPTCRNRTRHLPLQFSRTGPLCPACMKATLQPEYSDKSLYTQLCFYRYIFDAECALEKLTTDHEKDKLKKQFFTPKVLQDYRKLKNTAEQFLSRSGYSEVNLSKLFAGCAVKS

DNA polymerase beta = DNA polymerase beta (Homo sapiens, UniProt P06746); test: Inhibition of human DNA polymerase beta
[3] = Inhibition of Dengue virus recombinant […] RNA dependent RNA polymerase using […] by SPA
In short: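 Purified recombinant dengue 2 NS5 polymerase at 50 nM, preincubated 1 h at room temperature with compound over a range of concentrations and annealed poly(C)/biotin-oligo G template. Buffer: 50 mM Tris-HCl pH 7.0, 10 mM KCl, 2 mM MgCl2, 2 mM MnCl2, 1 mM β-mercaptoethanol, 0.05% CHAPS. Stopped with EDTA and streptavidin SPA beads, then scintillation counting. Duplicates, average of at least two experiments.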

Dengue virus = test: Irreversible inhibition of Dengue virus recombinant […] RNA dependent RNA polymerase under ultraviolet light irradiation

Compound | IC50 [3] | further results
O=C(O)c1ccccc1NS(=O)(=O)c1cccc(-c2cnn(Cc3ccccc3)c2)c1 | 0.7 µM | IC50 [1]: > 20 µM; IC50 [2]: > 20 µM; IC50 (DNA polymerase beta): > 20 µM
O=S(=O)(Nc1ccccc1)c1cccc(-c2cnn(Cc3ccccc3)c2)c1 | > 20 µM | 
Cn1cc(-c2cccc(S(=O)(=O)Nc3ccccc3C(=O)O)c2)cn1 | > 20 µM | 
COc1ccc(C(=O)O)c(NS(=O)(=O)c2cccc(-c3cnn(Cc4ccccc4)c3)c2)c1 | 9.99 µM | 
O=C(O)c1cc(Cl)ccc1NS(=O)(=O)c1cccc(-c2cnn(Cc3ccccc3)c2)c1 | 2.56 µM | 
O=C(O)c1cccc(Cl)c1NS(=O)(=O)c1cccc(-c2cnn(Cc3ccccc3)c2)c1 | 18 µM | 
O=C(O)c1ccc(F)cc1NS(=O)(=O)c1cccc(-c2cnn(Cc3ccccc3)c2)c1 | 0.37 µM | IC50 [1]: > 20 µM; IC50 [2]: > 20 µM; IC50 (DNA polymerase beta): > 20 µM
NC(=O)c1ccccc1NS(=O)(=O)c1cccc(-c2cnn(Cc3ccccc3)c2)c1 | > 20 µM | 
CC1=NN(c2cccc(S(=O)(=O)Nc3ccccc3C(=O)O)c2)C(=O)C1 | 7.2 µM | 
COC(=O)c1ccccc1NS(=O)(=O)c1cccc(-c2cnn(Cc3ccccc3)c2)c1 | > 20 µM | 
O=C(O)c1ccccc1NS(=O)(=O)c1cccc(-c2cn[nH]c2)c1 | > 20 µM | 
O=C(O)c1ccc(NS(=O)(=O)c2cccc(-c3cnn(Cc4ccccc4)c3)c2)cc1 | > 20 µM | 
O=C(O)c1cccc(NS(=O)(=O)c2cccc(-c3cnn(Cc4ccccc4)c3)c2)c1 | > 20 µM | 
O=C(O)c1ccccc1NS(=O)(=O)c1cccc(-c2cnn(Cc3ccc4ccccc4c3)c2)c1 | 0.37 µM | 
O=C(O)c1ccccc1NS(=O)(=O)c1cccc(-c2cnn(CCN3CCOCC3)c2)c1 | > 20 µM | 
O=C(O)c1ccc(F)cc1NS(=O)(=O)c1cccc(-c2cnn(Cc3ccc4ccccc4c3)c2)c1 | 0.26 µM | IC50 [1]: > 20 µM; IC50 [2]: > 20 µM; IC50 (DNA polymerase beta): > 20 µM
O=C(O)c1c(Cl)cccc1NS(=O)(=O)c1cccc(-c2cnn(Cc3ccccc3)c2)c1 | > 20 µM | 
O=C(Nc1cccc(Cn2cc(-c3cccc(S(=O)(=O)Nc4ccccc4C(=O)O)c3)cn2)c1)c1ccc(C(=O)c2ccccc2)cc1 | 1.5 µM | Activity (Dengue virus): Active
CC(C)Cn1cc(-c2cccc(S(=O)(=O)Nc3ccccc3C(=O)O)c2)cn1 | > 20 µM | 
COc1cc(NS(=O)(=O)c2cccc(-c3cnn(Cc4ccccc4)c3)c2)c(C(=O)O)cc1OC | > 20 µM | 
CC(C)CCn1cc(-c2cccc(S(=O)(=O)Nc3ccccc3C(=O)O)c2)cn1 | 6.77 µM | 
O=C(O)c1ccc(Cl)cc1NS(=O)(=O)c1cccc(-c2cnn(Cc3ccccc3)c2)c1 | 0.77 µM | 
